# According to ChEMBL document CHEMBL4004808, “Antibacterial and Cytotoxic Phenolic Metabolites from the Fruits of Amorpha fruticosa” (J Nat Prod, 2017):
# The source made the active and inactive calls. No cut-off for these calls is given here.
# Tests used:
# Acinetobacter baumannii = experiment: Antibacterial activity against Acinetobacter baumannii ATCC BAA1605 by broth microdilution method; assay type: functional
# In short: (§1)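 MIC by broth microdilution following CLSI recommendations; moxifloxacin as positive control, DMSO as negative control.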
# Staphylococcus aureus [1] = experiment: Antibacterial activity against methicilin-resistant Staphylococcus aureus ATCC 700699 by broth microdilution method; assay type: functional; conditions: Mu50
# In short: (§2)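 MIC determined by broth microdilution following CLSI recommendations, with moxifloxacin as positive control and DMSO as negative control.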
# Enterococcus faecalis [2] = experiment: Antibacterial activity against Enterococcus faecalis ATCC 29212 by broth microdilution method; assay type: functional; in short: as §2
# [3] = system: Mycobacterium tuberculosis; experiment: Antibacterial activity against Mycobacterium tuberculosis by broth microdilution method; assay type: functional
# Enterococcus faecium [4] = experiment: Antibacterial activity against Enterococcus faecium ATCC 35667 by broth microdilution method; assay type: functional; in short: as §1
# L5178Y = experiment: Cytotoxicity against mouse L5178Y cells by MTT assay; assay type: functional, cell-based
# In short: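 MTT proliferation assay on the L5178Y murine lymphoma line, run three times; kahalalide F as positive control and 0.1% DMSO in medium as negative control.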
# THP-1 = experiment: Cytotoxicity against human THP1 cells after 48 hrs by resazurin dye-based fluorescence analysis; assay type: cell-based; conditions: THP-1, 48 h
# MRC5 = experiment: Cytotoxicity against human MRC5 cells after 48 hrs by resazurin dye-based fluorescence analysis; assay type: cell-based; conditions: MRC5, 48 h
# Enterococcus faecalis [5] = experiment: Antibacterial activity against vancomycin-resistant Enterococcus faecalis ATCC 51299 by broth microdilution method; assay type: functional; in short: as §2
# Enterococcus faecium [6] = experiment: Antibacterial activity against Enterococcus faecium ATCC 700221 by broth microdilution method; assay type: functional; in short: as §1
# Staphylococcus aureus [7] = experiment: Antibacterial activity against Staphylococcus aureus ATCC 25923 by broth microdilution method; assay type: functional
Structure (SMILES),MIC (Acinetobacter baumannii) [µM],MIC (Staphylococcus aureus [1]) [µM],MIC (Enterococcus faecalis [2]) [µM],MIC [3] [µM],MIC (Enterococcus faecium [4]) [µM],Activity (L5178Y),IC50 (THP-1) [µM],IC50 (MRC5) [µM],MIC (Enterococcus faecalis [5]) [µM],MIC (Enterococcus faecium [6]) [µM],MIC (Staphylococcus aureus [7]) [µM],IC50 (L5178Y) [µM]
COc1cc(CCc2ccccc2)c(C(=O)O)c(O)c1C/C=C(/C)CCC=C(C)C,> 50,12.5,6.3,> 50,6.3,inactive,100,100,6.3,6.3,12.5,
COc1cc2c(cc1OC)[C@@H]1C(=O)c3ccc4c(c3O[C@@H]1CO2)C[C@H](C(C)(C)O[C@@H]1O[C@H](CO)[C@@H](O)[C@H](O)[C@H]1O)O4,,,,,,,,,,,,1.7
CC(C)=CCC/C(C)=C/Cc1c(O)cc(/C=C\c2ccccc2)cc1O,> 50,100,100,> 50,100,inactive,100,100,100,100,100,
COc1cc2c(cc1OC)-c1c(oc3c4c(ccc3c1=O)OC(C)(C)C=C4)CO2 [DEHYDRODEGUELIN],,,,,,,,,,,,10.2
CC(C)=CCC/C(C)=C/Cc1c(O)cc(/C=C/c2ccccc2)c(C(=O)O)c1O,> 50,12.5,25,> 50,25,inactive,100,100,25,25,12.5,
COc1cc2c(cc1OC)[C@@H]1C(=O)c3ccc(O)c(CC=C(C)C)c3O[C@@H]1CO2 [ROTENONIC ACID],,,,,,,,,,,,0.6
CC(C)=CCC/C(C)=C/Cc1c(O)cc(/C=C/c2ccccc2)cc1O [AMORPHASTILBOL],> 50,3.1,12.5,> 50,6.3,inactive,25,50,6.3,6.3,6.3,
CC(C)=CCC/C(C)=C\Cc1c(O)cc(CCc2ccccc2)c(C(=O)O)c1O,> 50,100,100,> 50,100,inactive,100,100,100,100,100,
COc1ccc(-c2coc3c(C/C=C(\C)CCC=C(C)C)c(O)cc(O)c3c2=O)cc1O,> 50,100,50,> 50,25,,50,50,100,25,100,
CC(C)=CCC/C(C)=C/Cc1c(O)cc(O)c2c1O[C@H](c1ccccc1)[C@H](O)C2=O,> 50,100,50,> 50,100,,100,100,100,100,100,
C=C(C)[C@@H](O)CC/C(C)=C/Cc1c(OC)cc(CCc2ccccc2)c(C(=O)O)c1O,,,,,,inactive,,,,,,
COc1cc(O)c2c(c1)O[C@@H]1COc3cc(OC)c(OC)cc3[C@@H]1C2=O,,,,,,,,,,,,0.2
COC1=CC(=O)[C@]2(C=C1OC)OC[C@H]1Oc3c4c(cc(O)c3C(=O)[C@H]12)OC(C)(C)C=C4,,,,,,,,,,,,1.3
COc1cc(/C=C/c2ccccc2)cc(OC)c1C/C=C(\C)CCC=C(C)C,> 50,> 100,> 100,> 50,100,inactive,100,100,> 100,> 100,> 100,
COc1ccc(-c2coc3cc(O)c(C/C=C(\C)CCC=C(C)C)c(O)c3c2=O)cc1O,> 50,100,25,> 50,25,,50,50,50,12.5,100,
C=C(CO)[C@H]1Cc2c(ccc3c2O[C@@H]2COc4cc(OC)c(OC)cc4[C@]2(O)C3=O)O1 [DABINOL],,,,,,,,,,,,0.2
COc1cc(CCc2ccccc2)c(C(=O)O)c(O)c1CC=C(C)C [AMORFRUTIN A],> 50,6.3,100,> 50,50,inactive,50,,25,25,50,
CC(C)=CCC/C(C)=C/Cc1c(O)cc(CCc2ccccc2)cc1O,> 50,6.3,25,> 50,12.5,inactive,50,,12.5,12.5,25,
CC(C)=CCC/C(C)=C/Cc1c(O)ccc(C(=O)/C=C/c2ccc(O)cc2)c1O [XANTHOANGELOL],> 50,3.1,12.5,> 50,12.5,,25,25,6.3,3.1,25,
C=C(C)[C@H]1Cc2c(ccc3c2O[C@@H]2COc4cc(OC)c(OC)cc4[C@@H]2C3=O)O1 [ROTENONE],,,,,,,,,,,,0.3
C=C(C)[C@@H](O)CC/C(C)=C/Cc1c(O)cc(CCc2ccccc2)c(C(=O)O)c1O,,,,,,inactive,,,,,,
COc1cc2c(cc1OC)[C@@H]1C(=O)c3c(O)cc4c(c3O[C@@H]1CO2)C=CC(C)(C)O4 [TOXICAROL],,,,,,,,,,,,0.2
C/C=C1\NC(=O)[C@H](Cc2ccccc2)NC(=O)[C@@H](C(C)C)NC(=O)[C@@H](C(C)CC)NC(=O)[C@H](NC(=O)[C@H](NC(=O)[C@H](CCCN)NC(=O)[C@@H]2CCCN2C(=O)[C@H](NC(=O)[C@@H](NC(=O)[C@@H](NC(=O)[C@H](NC(=O)CCCC(C)C)C(C)C)C(C)O)C(C)C)C(C)C)C(C)CC)C(C)OC(=O)[C@H](C(C)C)NC1=O (some centres not stated),,,,,,,,,,,,4.3
COc1cc2c(cc1OC)[C@@H]1C(=O)c3ccc4c(c3O[C@@H]1CO2)C=CC(C)(C)O4 [DEGUELIN],,,,,,,,,,,,0.2
COc1c(N2C[C@@H]3CCCN[C@@H]3C2)c(F)cc2c(=O)c(C(=O)O)cn(C3CC3)c12 [MOXIFLOXACIN],,3.8,0.9,,1.9,,,,0.9,7.8,< 0.9,
COC1=C[C@]2(OC[C@H]3Oc4c(ccc5c4C=CC(C)(C)O5)C(=O)[C@H]32)C(=O)CC1=O,,,,,,,,,,,,7.6
CC(C)=CCC/C(C)=C/Cc1c(O)cc(/C=C\c2ccccc2)c(C(=O)O)c1O,> 50,100,50,> 50,50,inactive,100,100,100,100,50,
COc1cc2c(cc1OC)[C@@H]1C(=O)c3ccc4c(c3O[C@@H]1CO2)C[C@H](C(C)(C)O)O4 [DALPANOL],,,,,,,,,,,,0.7
